The values below come from PubChem BioAssay.

The source made the active and inactive calls.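 Rule for the calls: active = current rise at least 3 SD above the untreated control mean in each of two repeat wells; inactive = the rest.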

Potassium voltage-gated channel subfamily KQT member 1 (Homo sapiens), sequence (P51787 whole entry, looked up): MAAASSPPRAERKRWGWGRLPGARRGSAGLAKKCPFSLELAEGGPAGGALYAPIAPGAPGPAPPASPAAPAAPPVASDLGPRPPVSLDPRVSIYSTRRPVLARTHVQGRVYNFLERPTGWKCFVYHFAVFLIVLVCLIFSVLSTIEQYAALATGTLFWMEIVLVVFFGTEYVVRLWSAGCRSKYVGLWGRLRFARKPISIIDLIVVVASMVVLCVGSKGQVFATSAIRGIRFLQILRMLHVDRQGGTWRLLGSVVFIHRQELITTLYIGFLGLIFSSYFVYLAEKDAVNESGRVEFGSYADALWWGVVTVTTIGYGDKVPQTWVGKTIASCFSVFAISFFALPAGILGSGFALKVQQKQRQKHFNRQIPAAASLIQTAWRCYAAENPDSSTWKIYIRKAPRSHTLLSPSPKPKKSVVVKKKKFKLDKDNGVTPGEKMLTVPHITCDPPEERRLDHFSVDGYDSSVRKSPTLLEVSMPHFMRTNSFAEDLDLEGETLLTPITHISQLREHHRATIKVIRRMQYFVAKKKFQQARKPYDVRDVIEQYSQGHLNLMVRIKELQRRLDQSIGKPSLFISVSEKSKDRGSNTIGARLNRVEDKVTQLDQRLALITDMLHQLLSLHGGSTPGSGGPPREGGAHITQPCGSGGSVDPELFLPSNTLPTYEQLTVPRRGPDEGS

The target in the experiment is Potassium voltage-gated channel subfamily KQT member 1 (Homo sapiens) (UniProt P51787). The experiment in a line: KCNQ1 channel current potentiators, confirmation, orthogonal assay for KCNQ1 potentiator project, IonWorks patch clamp, KCNQ1-CHO cells (AID 493184). The settings on record: automated patch clamp current, at 10 µM. Summed up:
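Assay system – CHO cells carrying KCNQ1 · Medium – pH 7.4 external bath · Probe or stimulus – depolarizing pulse to +40 mV from -90 mV · Compound dosing – one dose, 10 µM final · Measured by – automated perforated-patch electrophysiology · Measure – % potentiation of steady-state current relative to pre-compound · Repeats – two replicates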
In general terms: In patch-clamp work, channel activity is measured electrically.
As for `CC12CCC(C/C1=N\N=C1\NC(=O)/C(=C\c3ccc(Cl)cc3)S1)C2(C)C` (stereo not given), the result was inactive.

For the molecule `Cc1cc(C)n(/N=C/c2cc(Cl)cc(Cl)c2O)c(=O)c1`, the outcome was inactive.

Regarding `Cn1c(=S)[nH]c2scc(-c3cccs3)c2c1=O`, the outcome was inactive.

Take `CCc1ccc(/C=N/NC(=O)Cc2cccn2C)cc1`: the result was inactive.

As to `CCN(CC)C(=S)NC(=O)c1ccc(Cl)cc1Cl`, the outcome was inactive.

`COc1ccc(-c2nc3ccc(C(=O)NCC(OC)OC)cc3nc2-c2ccc(OC)c(OC)c2)cc1OC`: the result was inactive.

In the case of `OC(CNC1CCCCC1)COCCOc1ccc(Br)cc1` (stereo not given), the outcome was inactive.

On to `Cc1ccc(C)c2sc(NC(=O)c3nc4ccccc4s3)nc12`, for which the result was inactive.

`CCC(=O)Nc1cc(-c2nn3c(C)nnc3s2)ccc1C`: the outcome was inactive.

`COc1ccccc1NC(=O)Cn1cnc2c(oc3nc4c(cc32)CCCC4)c1=O`: the result was inactive.

On to `O=C(c1ccc(COc2ccc(Cl)cc2)o1)N1CCN(Cc2ccc3c(c2)OCO3)CC1`, for which the result was inactive.

As for `O=C(NC(=S)N1CCc2ccccc21)c1ccco1`, the outcome was inactive.

On to `COCCCNC(=O)CC(NS(=O)(=O)c1ccc(F)cc1)c1ccc(OC)cc1` (stereo not given), for which the outcome was inactive.

As for `O=C(CC1C(=O)NCCN1Cc1cccc(F)c1)NCCCN1CCCC1=O` (stereo not given), the outcome was inactive.

Turning to `CC(C)(C)NC(=O)C(=O)NNC(=O)c1cccc(Br)c1`, the outcome was inactive.

Consider `O=C(Nc1cccc(NC(=O)c2c(F)cccc2F)n1)c1c(F)cccc1F`, for which the result was inactive.

As for `CCOC(=O)c1oc2c(CN3CCCCC3C)c(O)ccc2c(=O)c1-c1ccc(OC)c(OC)c1` (stereo not given), the outcome was inactive.

`Cc1nn2c(c1-c1ccccc1)NC1=C(C(=O)CCC1)C2c1ccccc1` (stereo not given): the outcome was inactive.

For the molecule `CSc1nc(C)c2c(n1)N(c1ccc(C(C)C)cc1)CC2`, the result was inactive.

With `CC1CCc2sc(-c3n[nH]c(=S)o3)cc2C1` (stereo not given), the result was inactive.

As for `CCOc1ccc(/C=C2/SC(=O)NC2=S)cc1`, the outcome was inactive.

Turning to `COC(=O)c1ccc(COC(=O)c2ccccn2)cc1`, the result was inactive.

Consider `Cc1cc(NC(c2cccnc2)c2c(C)[nH]c3ccccc23)no1` (stereo not given), for which the result was inactive.

Turning to `Cc1ccc(N=Nc2ccc(O)c3ncccc23)cc1C`, the outcome was inactive.

Take `CC(C)(C)c1cc(-c2csc(Nc3ccccc3)[n+]2Cc2ccc(C(=O)O)cc2)cc(C(C)(C)C)c1O`: the outcome was inactive.

In the case of `Cc1ccc2nc(NC(=S)NC(=O)c3ccco3)sc2c1`, the result was inactive.

Turning to `CC1Cc2ccccc2N1C(=S)NC(=O)c1cccc(Br)c1` (stereo not given), the outcome was inactive.

As to `COc1ccccc1OCCSc1nc2ccccc2n1CCC(=O)O`, the outcome was inactive.

In the case of `Cc1cccc(N=Cc2cc(Br)cc(Cl)c2O)c1`, the result was inactive.

Consider `CC(=O)O[C@H]1CSC[C@H]1NC(=O)c1ccccc1`, for which the result was inactive.

In the case of `CC(C)N(Cc1ccccc1)C(=S)NC(=O)C1(C)CC1(Cl)Cl` (stereo not given), the result was inactive.

As to `O=C(NCC1CCCO1)c1ccc2c(c1)S(=O)(=O)c1ccccc1C2=O` (stereo not given), the result was inactive.

As to `C=CCOc1ccc(/C=C2\SC(=S)N(NS(=O)(=O)c3ccc(C)cc3)C2=O)cc1`, the outcome was inactive.

With `O=C(NC(=S)N1CCc2ccccc21)c1ccccc1Br`, the result was inactive.

On to `CCN(CC)S(=O)(=O)c1cccc(C(=O)N[C@H](C(=O)NNC(=O)c2ccccc2)C(C)C)c1`, for which the outcome was inactive.

As to `Oc1ccc(CN2CCCCC2)c2cccnc12`, the outcome was inactive.

In the case of `Cc1ccc(-c2ccc(=O)n(Cc3cccc(Br)c3)n2)cc1`, the result was inactive.

As to `CC(C)c1ccc(NC(=O)C2CC(=O)N=C(N)S2)cc1` (stereo not given), the outcome was inactive.

For the molecule `COc1ccc(/C=C2\SC(=Nc3ccccc3OC)NC2=O)cc1`, the result was inactive.

For `CC(CCc1ccccc1)NC(=O)COc1cc(F)ccc1[N+](=O)[O-]` (stereo not given), the result was inactive.
